Assay results from different studies.
Protocols differ between the studies behind these lines.
Target: Carbonic anhydrase 2 (CA2, Homo sapiens, UniProt P00918)
Effect on: enzyme activity
Action: inhibitor

For Cc1cccc(CC(=O)Nc2nnc(S(N)(=O)=O)s2)c1, the Ki was 36.8 nM (stopped-flow).
With OC(Cn1cncn1)(Cn1cncn1)c1ccc(F)cc1F the IC50 was 12500 nM (absorbance; pH 7.4).
The IC50 of OC1CCN(c2ccc(/C=N/NC(=S)Nc3ccc(F)cc3)cc2)CC1 is reported as 255 nM (absorbance).
For Cn1cnc([N+](=O)[O-])c1Sc1ncnc2nc[nH]c12, the IC50 was 20600 nM (absorbance; pH 7.4).
The Ki of CC(C)(C)CCC(=O)Nc1nnc(S(N)(=O)=O)s1 is reported as 10.2 nM (stopped-flow).
With Cc1cncc(CN2CCC(=C3c4ccc(Cl)cc4CCc4cccnc43)CC2)c1 the IC50 was 14600 nM (absorbance; pH 7.4).
With OC1CCN(c2ccc(/C=N/NC(=S)NCc3ccc(Cl)cc3)cc2)CC1 the IC50 was 374 nM (absorbance).
The Ki of CC1CCCCC1CC(=O)Nc1nnc(S(N)(=O)=O)s1 (stereo not drawn) is reported as 29.2 nM (stopped-flow).
COc1ccc(NC(=S)N/N=C/c2ccc(N3CCC(O)CC3)cc2)cc1 gave an IC50 of 579 nM (absorbance).
With NS(=O)(=O)c1nnc(NC(=O)CCc2ccc(F)cc2)s1 the Ki was 3.6 nM (stopped-flow).
OC1CCN(c2ccc(/C=N/NC(=S)Nc3ccccc3)cc2)CC1 gave an IC50 of 507 nM (absorbance).
COc1ccc2oc(=O)c(-c3csc(Nc4ccc(C(=O)O)cc4)n3)cc2c1 has an IC50 of 4610 nM (absorbance).
For Cc1ccc(CNC(=S)N/N=C/c2ccc(N3CCC(O)CC3)cc2)cc1, the IC50 was 698 nM (absorbance).
CCOC(=O)N1CCC(=C2c3ccc(Cl)cc3CCc3cccnc32)CC1 has an IC50 of 13100 nM (absorbance; pH 7.4).
NS(=O)(=O)c1cnc(NC(=O)CCc2ccccc2)s1 has a Ki of 98.7 nM (stopped-flow).
